In the library only some 2.2% were active in any assay of this set; here they are far more common.
thrombin 1536 = inhibitors of human thrombin; 220,000 tested, 0.26% active; alpha-thrombin, Boc-VPR-AMC fluorogenic substrate cleavage; AID 1046; inhibition, % at 5 µM; P00734;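 active means inhibition at or above 40%; inactive means inhibition below 40%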;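 further: 0% = enzyme with no compound and 100% = wells without enzyme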
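Material: human alpha-thrombin protein; Also added: Boc-VPR-AMC substrate, 15 µM final; Timing: enzyme reaction carried out at room temperature; Signal: fluorescence, ex 355 nm, em 460 nm; Measure: % inhibition of thrombin; Controls: enzyme without compound as high, wells lacking enzyme as low.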
Wee1 degr inh = human Wee1 degradation inhibition, primary screen. reporter increase, % at 5 µM. AID 1321. HeLa Luc-Wee1K328M stability, luciferase luminescence; 100% = proteasome inhibitor MG132 effect. 220,000 tested, 1.2% active. P30291;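 active means activation above the mean of all tested compounds plus 3 SD, set per screening run, cut at about 8.8% in these data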;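 further: cells exposed to compound for 20 h before luminescence read; 0% = DMSO alone and 100% = MG132 at 30 µM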
FXIIa inh = inhibitors of human coagulation factor XIIa. purified FXIIa, Boc-QGR-AMC fluorogenic substrate, 2 h. inhibition, % at 5 µM. 220,000 tested, 0.3% active. AID 800; in the data active means inhibition above about 40%;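 further: 0% = enzyme with no compound and 100% = blank without enzyme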
KLK5 inh = kallikrein 5 (human) inhibition; Q9Y337; recombinant hK5, fluorogenic AMC substrate cleavage; inhibition, % at 5 µM; 210,000 tested, 0.59% active;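 active means inhibition of 40% or more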;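 further: 0% = enzyme controls without compound and 100% = no-enzyme blanks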
FXIa inh = blocks human coagulation factor XIa protease activity; P03951; purified FXIa, Boc-Glu-Ala-Arg-AMC fluorogenic substrate; inhibition, % at 5 µM; 220,000 tested, 0.14% active;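 active means inhibition of at least 40%; inactive means inhibition below 40%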;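 further: fluorescence of freed AMC excited at 355 nm; 0% = enzyme without compound and 100% = no enzyme blank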
Target sequence (P03951 19-387 limits assumed): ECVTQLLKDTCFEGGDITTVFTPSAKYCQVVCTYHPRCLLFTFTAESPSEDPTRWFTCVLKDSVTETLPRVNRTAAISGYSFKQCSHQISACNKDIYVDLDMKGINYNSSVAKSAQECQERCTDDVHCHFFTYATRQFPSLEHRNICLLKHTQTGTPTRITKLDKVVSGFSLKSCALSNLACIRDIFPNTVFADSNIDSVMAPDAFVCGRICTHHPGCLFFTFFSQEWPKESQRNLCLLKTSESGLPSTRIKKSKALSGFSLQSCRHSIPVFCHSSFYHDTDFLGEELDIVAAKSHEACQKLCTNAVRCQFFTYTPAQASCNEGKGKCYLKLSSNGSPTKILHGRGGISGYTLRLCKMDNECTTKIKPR
Target sequence (P03951 388-625 limits assumed): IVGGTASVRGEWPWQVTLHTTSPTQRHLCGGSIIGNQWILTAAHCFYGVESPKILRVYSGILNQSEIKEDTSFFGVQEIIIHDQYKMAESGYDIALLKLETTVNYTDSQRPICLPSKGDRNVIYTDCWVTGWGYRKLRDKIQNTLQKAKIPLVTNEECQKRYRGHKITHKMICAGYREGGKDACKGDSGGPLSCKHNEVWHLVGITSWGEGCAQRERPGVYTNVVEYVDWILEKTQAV
* marks the source's active call; other numbers are inactive results; . = no result given.

SMILES | thrombin 1536 | Wee1 degr inh | FXIIa inh | KLK5 inh | FXIa inh
Cc1c(N(C)C(=O)C2CCCN2S(=O)(=O)c2ccccc2)c(=O)n(-c2ccccc2)n1C (stereo not given) | 104* | -1 | 6 | 71* | 4
Cn1ncc2c(NNC(=O)c3ccccc3Cl)ncnc21 | -2 | 9.3* | 10 | -47 | 4
Fc1cccc(CN2CCN(Cc3nc(CCc4ccccc4)no3)CC2)c1 | 1 | 1 | 10 | . | 4
CC1CC(CCC(=O)NC(=S)Nc2ccc(Cl)cn2)C(=O)O1 (stereo not given) | 0 | 2 | 5 | 1 | -3
O=C(CCn1c(=S)oc2ccccc21)NCCC1=CCCCC1 | -12 | 11* | 1 | -2 | -2
CC(C)CCN1C(=O)c2ccc(C(=O)NCC3CCCO3)cc2C1=O (stereo not given) | -2 | 9.6* | 27 | -1 | 20
CCCN1CCN(C(=O)Nc2cccc(C(F)(F)F)c2)CC1 | 1 | 5 | 8 | -2 | 12
Cc1cc(C)nc(SCC(=O)n2c3c(c4ccccc42)CCCC3)n1 | -5 | 2 | 4 | 6 | -2
CC1CC(=O)Nc2ccccc2N1C(=O)Nc1ccc(F)cc1F (stereo not given) | -1 | -2 | 8 | 0 | 2
c1coc(-c2nc3ccccc3nc2-c2ccco2)c1 | 16 | -4 | 45* | 12 | 13
COc1ccc(N(C)C(=O)c2oc(=O)c3ccccc3c2-c2ccccc2)c(OC)c1 | -3 | -3 | 9 | -4 | -2
Cc1ccc(NC(=O)NCc2ccc3c(c2)OCO3)cc1 | 2 | -2 | 75* | 6 | 6
CCC(C)c1ccc(OCc2ccc(C(=O)OC)o2)cc1 (stereo not given) | 0 | -1 | 8 | 2 | 3
CCN(CC)CCNC(=O)c1ccc(NC(=O)c2cccc(S(=O)(=O)Nc3ccc(C)cc3)c2)cc1 | 15 | -3 | 22 | 20 | 101*
CC(CC(=O)NC1CCCC1)c1ccccc1 (stereo not given) | 15 | -3 | 26 | 60* | 2
COC(=O)c1cc2ccsc2n1CC(=O)N1CCCc2ccccc21 | -7 | 20* | -1 | -5 | -4
CC(C)(C)NC(=O)Cn1ccc(=N)c2ccccc21 | 18 | -3 | 21 | 24 | 15
Clc1ccc(-c2csc(N3CCOCC3)n2)cc1 | 24 | 5 | 38 | 45* | 48*
CCOC(=O)C1(CCc2ccccc2)CCN(C(=O)c2cccc(C)n2)CC1 | -3 | 11* | 6 | 5 | -3
Cc1cccc(-c2nnc(SCC(=O)N3c4ccccc4CCc4ccccc43)n2C)c1 | -10 | 0 | 1 | -13 | 5
Cc1ccc(S(=O)(=O)N2CCC(C(=O)NNC(=O)c3ccc(F)cc3)CC2)cc1 | -1 | 0 | 9 | -2 | 5
O=c1oc(-c2ccco2)nc2c1cnn2-c1ccccc1 | 17 | 1 | 48* | 21 | 14
CN1C(=S)SC2CS(=O)(=O)CC21 (stereo not given) | -4 | -4 | 5 | -3 | -2
Cc1cc(Cl)c(S(=O)(=O)NCc2ccncc2)cc1OCC(N)=O | 9 | -1 | 3 | 54* | 0
CCc1[nH]nc2c1C(c1cccnc1)C(C#N)=C(N)O2 (stereo not given) | 19 | 2 | 28 | 35 | 2
SMILES | thrombin 1536 | Wee1 degr inh | FXIIa inh | KLK5 inh | FXIa inh
NC(=O)C1(N2CCCCC2)CCN(Cc2ccc(F)cc2)CC1 | 23 | -1 | 11 | 49* | 0
C(=N\Nc1nc2ccccc2[nH]1)/c1ccccc1 | -5 | 1 | 8 | 4 | 1
CC(C)(C)C(=O)Nc1ccc(-c2csnn2)cc1 | -11 | 11* | 6 | 2 | 7
COc1ccccc1C(=O)N/C(=C/c1ccccc1)C(=O)Nc1ccc(C(=O)O)cc1 | -7 | 10* | 4 | 5 | 0
O=S(=O)(/C=C/c1ccccc1)Nc1ccc(N2CCOCC2)cc1 | 2 | 10* | 11 | 7 | 7
Cc1ccc(NC(=O)CN2C(=O)S/C(=C\C(=O)Nc3ccc(Cl)cc3)C2=O)cc1 | 10 | 1 | 4 | 45* | 4
O=c1c2ccccc2nnn1CSc1nc2cc(Cl)ccc2c(=O)n1Cc1ccco1 | . | 1 | . | . | .
Cc1ccc2cc([N+](=O)[O-])ccc2n1 | -1 | 5 | 3 | 3 | 1
O=C1C2CC=CCC2C(=O)N1Cc1ccccc1Cl (stereo not given) | -14 | -4 | 2 | -23 | -4
O=C(CC1C(=O)NCCN1CC(c1ccccc1)c1ccccc1)NC1CC1 (stereo not given) | 0 | -1 | 4 | . | 1
COc1ccc(CNC(=O)NC(C)(C)c2cccc(C(C)(C)NC(=O)NCc3ccc(OC)cc3)c2)cc1 | 15 | -1 | 30 | 44* | 9
O=C(N/N=C/C=C/c1ccc(Br)cc1)C(O)c1ccccc1 (stereo not given) | -2 | 11* | 5 | -8 | 10
Cc1cc(=O)oc2cc(OCC(=O)NCc3ccco3)ccc12 | 19 | 1 | 14 | 42* | 3
O=c1oc(-c2ccco2)nc2ccccc12 | 8 | 2 | 6 | 44* | 22
COC(=O)CSc1nnc(Cc2ccccc2)n1-c1ccc(C)cc1 | -1 | 0 | 4 | -9 | 8
CC1CC(C)CN(c2nc(NCc3ccco3)nc(N)c2[N+](=O)[O-])C1 (stereo not given) | 0 | 11* | 9 | -19 | 9
O=C(Nc1ccc(Cl)c(C(F)(F)F)c1)N1CCCC(O)C1 (stereo not given) | -3 | -1 | 42* | 2 | 3
Cc1[nH]c2ccccc2c1C(=O)CSC(=S)N1CCN(C)CC1 | -6 | 2 | 1 | -4 | -3
CCOc1ccc(CN(CCO)CCO)cc1[N+](=O)[O-] | -9 | 9.0* | 10 | -2 | -1
CC(=O)C(=Cc1cn(-c2ccccc2)nc1-c1ccccc1)C(C)=O | -2 | 0 | . | -1 | -1
CCO[C@H]1OC(C(N)=O)=C[C@@H](c2coc3ccccc3c2=O)[C@@H]1CCCO | -4 | 9.2* | 8 | 0 | -1
O=C(O)c1ccc(NS(=O)(=O)c2ccc3c(c2)OCCCO3)cc1 | -4 | 2 | 4 | 2 | -2
COc1ccccc1N1CCN(C(=O)CNC(=O)c2cn(-c3ccccc3OC)c(=O)c3ccccc23)CC1 | 101* | 0 | 9 | 2 | -1
O=C(Nc1ccc(Cl)c(Cl)c1)Nc1nnc(CC2=CCCCC2)s1 | 2 | 0 | 5 | 8 | -1
O=C(O)COCC(=O)NCc1csc2ccccc12 | -4 | 0 | 13 | -2 | 1
SMILES | thrombin 1536 | Wee1 degr inh | FXIIa inh | KLK5 inh | FXIa inh
O=C(Nc1ccc(Cl)cc1)c1ccc(OC2CSC2)cc1 | -11 | 21* | -2 | -3 | 1
O=C(Oc1ccc(Cl)c2cccnc12)c1ccco1 | -3 | 1 | 52* | -4 | -5
Cc1ccc2c(CN3CCN(Cc4ccc5c(c4)OCO5)CC3)cc(=O)oc2c1C | 1 | -2 | 37 | -5 | 46*
Oc1ccc(C2Nc3cccc4cccc(c34)N2)c(O)c1 | 67* | -1 | 14 | 57* | 11
CCN(CC)c1ccc(C(=O)OCC(=O)NC(C)(C)C)cc1 | -3 | -1 | 3 | -3 | -3
CC(C)CC(=O)Nc1ccc(F)c(Cl)c1 | -17 | 1 | -14 | -2 | -6
CCN(CCC(=O)O)c1ccccc1 | -1 | -1 | 2 | 6 | -8

Compound activity deposited in PubChem by several laboratories.
